Consider one molecule from ChEMBL document CHEMBL3822375, “Preclinical Characterization of 3β-(N-Acetyl l-cysteine methyl ester)-2aβ,3-dihydrogaliellalactone (GPA512), a Prodrug of a Direct STAT3 Inhibitor for the Treatment of Prostate Cancer” (J Med Chem, 2016).

The subject of data set [1] is Mus musculus. As to the kind of experiment: Toxicity in CD1 mouse assessed as effect on histopathological parameters at 40 to 400 mg/kg, administered as single dose through oral gavage. In kind it is organism-based. The settings on record: in vivo. The method in brief: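 Male CD1 mice, 7 weeks old, 5 per group, given one oral gavage dose of 40, 200 or 400 mg/kg in 50 mM citrate buffer, pH 4.0, 5% DMSO, alongside a vehicle control group. Clinical signs, clinical pathology and histopathology were assessed, with the study ending on day 8.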

Data set [2] relates to Mus musculus. As to the kind of experiment: Toxicity in CD1 mouse assessed as change in body weight at 40 mg/kg, administered as single dose through oral gavage measured on day 1 (reference value: 33.5 +/- 4.34 g). In kind it is organism-based. The following applies: in vivo.
A short description of data set [3]: Antiproliferative activity against human DU145 cells after 72 hrs by WST-1 proliferation assay. In kind it is functional, cell-based. The following applies: DU-145, 72 h. Summed up: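 Cells in RPMI-1640 (DU145, LNCaP, LNCaP-IL6+) or HAM's F-12 (PC3) with 10% FBS. DU145 and LNCaP-IL6+ seeded at 2 000 cells/well, LNCaP and PC3 at 5 000 cells/well, adhered 24 h, then exposed to compound for 72 h. WST-1 absorbance read at 450 nm with 630 nm reference. Background subtracted; expressed as percent of untreated cells.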
(Tetrazolium assays rely on reduction of a dye to a coloured formazan, in cell work by metabolically active cells.)

Data set [4] relates to Mus musculus. As to the kind of experiment: Toxicity in CD1 mouse assessed as change in body weight at 200 mg/kg, administered as single dose through oral gavage measured on day 8 (reference value: 32.28 +/- 4.42 g). The format is organism-based. The following applies: in vivo.
In data set [5] the test system is Mus musculus. Put plainly: Tmax in mouse plasma assessed as galiellalactone level at 40 mg/kg, po by LC-MS/MS analysis. The format is ADME, organism-based. The following applies: in vivo.
Data set [6] deals with Mus musculus. As to the kind of experiment: AUC (0 to t) in mouse plasma assessed as galiellalactone level at 40 mg/kg, po by LC-MS/MS analysis. The format is ADME, organism-based. The following applies: in vivo. The method in brief: (§1)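 Single dose to mice; oral, iv or ip as listed, in 5% DMSO/50 mM citrate buffer pH 4.0 (dosing solutions 0.5, 2 or 5 mg/mL). Oral dosing at 20 mL/kg. Terminal blood under barbiturate anaesthesia at eight time-points to 8 h, n=3 mice per time-point, EDTA plasma. Acetonitrile precipitation with internal standard, LC-MS/MS against plasma calibration lines. Non-compartmental analysis on mean data, trapezoidal AUC.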

A short description of data set [7]: Toxicity in CD1 mouse at 40 to 400 mg/kg, administered as single dose through oral gavage. The format is organism-based. The settings on record: in vivo. Summed up: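 Male CD1 mice, 7 weeks old (27.0–38.5 g), 5 per group, given one oral gavage dose of 40, 200 or 400 mg/kg as a solution in 50 mM citrate buffer pH 4.0 with 5% DMSO. Vehicle-only control group. Weighed at randomization, day 1 before dosing, day 4 and day 8 (study end). Clinical signs, clinical pathology and histopathology were assessed to set the MTD.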

Data set [8] relates to Mus musculus. Put plainly: Toxicity in CD1 mouse assessed as change in body weight at 400 mg/kg, administered as single dose through oral gavage measured on day 1 (reference value: 33.5 +/- 4.34 g). The format is organism-based. The settings on record: in vivo.
Data set [9] deals with Mus musculus. As to the kind of experiment: Toxicity in CD1 mouse assessed as change in body weight at 200 mg/kg, administered as single dose through oral gavage measured on day 1 (reference value: 33.5 +/- 4.34 g). The format is organism-based. The settings on record: in vivo.
For data set [10], the system named is Mus musculus. Put plainly: Effect on STAT3 phosphorylation in NMRI mouse xenografted with human DU145 cells at 40 mg/kg, po administered 5 times per week for 4 weeks by immunohistochemical analysis. The format is functional, organism-based. The following applies: DU-145. The method in brief: (§2)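 Tumours from the oral DU145 xenograft study were fixed in formaldehyde and sectioned. IHC used the EnVision Flex kit with anti-Ki67 and anti-pSTAT3 antibodies, imaged at 10× bright field. Ki67 scored as Ki67-positive cells over total cells.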

Data set [11] relates to Mus musculus. Put plainly: AUC (0 to t) in mouse plasma assessed as galiellalactone level at 10 mg/kg, po by LC-MS/MS analysis. In kind it is ADME, organism-based. The settings on record: in vivo. The method in brief:
as §1

The nature of data set [12]: Chemical stability of the compound in phosphate buffer saline assessed as half life at 10 uM at pH 7.4 by LC-MS/MS analysis. In kind it is physicochemical. The settings on record: phosphate buffered saline. Summed up:
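Compound diluted from DMSO (or methanol) stock to 10 µM, 2% solvent final, n=2. Matrix was 0.1 M PBS pH 7.4, or […] HCl with 2 mg/mL NaCl adjusted to pH 1.2. Mixed on a shaker; sampled at nominal 5, 15, 30 and 60 min plus T=0. LC-MS/MS with internal standard; % remaining relative to T=0. Formation of parent also monitored.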

In data set [13] the test system is DU-145. As to the kind of experiment: Antiproliferative activity against human DU145 cells xenografted in NMRI nude mouse assessed as reduction in Ki67 ratio at 40 mg/kg, po administered 5 times per week for 4 weeks by Ki67 staining-based immunohistochemical analysis. The format is functional, organism-based. Summed up:
as §2
Background: Xenograft models place foreign cells or tissue in a host animal.

In data set [14] the test system is Mus musculus. Put plainly: Toxicity in CD1 mouse assessed as change in body weight at 400 mg/kg, administered as single dose through oral gavage measured on day 4 (reference value: 34.68 +/- 4.71 g). The following applies: in vivo. The format is organism-based.
For data set [15], the system named is Mus musculus. Put plainly: Toxicity in CD1 mouse assessed as change in body weight at 40 mg/kg, administered as single dose through oral gavage measured on day 8 (reference value: 32.28 +/- 4.42 g). In kind it is organism-based. The following applies: in vivo.
The nature of data set [16]: Downregulation of BCL2 mRNA expression in human DU145 cells xenografted in NMRI nude mouse at 40 mg/kg, po administered 5 times per week for 4 weeks by qPCR analysis. The format is functional, organism-based. The following applies: DU-145. The method in brief: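 Half of each DU145 xenograft tumour was snap frozen for mRNA. MCL1 and BCL2 measured by quantitative real-time PCR: 10 min at 95°C, then 40 cycles of 95°C 15 s and 60°C 60 s. Comparative Ct method, normalized to HMBS and SDHA.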

Data set [17] concerns Mus musculus. Put plainly: Toxicity in CD1 mouse assessed as change in body weight at 400 mg/kg, administered as single dose through oral gavage measured on day 8 (reference value: 32.28 +/- 4.42 g). The settings on record: in vivo. In kind it is organism-based.
Data set [18] deals with Mus musculus. As to the kind of experiment: Cmax in mouse plasma assessed as galiellalactone level at 100 mg/kg, po by LC-MS/MS analysis. The format is ADME, organism-based. The arrangement: dose 100 mg/kg, route oral. The settings on record: in vivo. Summed up:
as §1

The subject of data set [19] is Mus musculus. Put plainly: Tmax in mouse plasma assessed as galiellalactone level at 10 mg/kg, po by LC-MS/MS analysis. In kind it is ADME, organism-based. The settings on record: in vivo.

The source made the active and inactive calls. No cut-off for these calls is given here.

For `COC(=O)[C@H](CS[C@H]1C2C(=O)O[C@@H]3CC[C@H](C[C@@H]1C)[C@]23O)NC(C)=O` (some centres undefined), the Activity result in [1] is listed as “Non-toxic”; in [2], 32.52 g; in data set [4] it was 33.02 g; in [8], 33.16 g; in data set [9], 33.56 g; in data set [14] it was 34.76 g. The Activity was determined as 31.12 g in data set [15] and 32.1 g in [17]. Further, inhibition in data set [3] was half-maximal at 4.81 µM (IC50). Further, the Tmax in [5] and in [19] was 15 min in each case. Moreover, the AUCt in data set [6] amounted to 213 µg/mL/min; in [11] it was 117 µg/mL/min. In data set [7], this molecule had an MTD of 400 mg/kg. For the same molecule, in data set [10], the outcome was inactive. The half-life (commonly the time in which the quantity being followed falls by half) at 10 µM in data set [12] is above 150 min. Besides, in [13], the inhibition result is “Active”. The outcome in data set [16] was Active. In addition, in data set [18], the Cmax (usually the maximum level reached in the sampled fluid or tissue) was 7478 ng/mL.
